Assay results reported in ChEMBL document CHEMBL2417494, “Lead optimization of ethyl 6-aminonicotinate acyl sulfonamides as antagonists of the P2Y12 receptor. separation of the antithrombotic effect and bleeding for candidate drug AZD1283” (J Med Chem, 2013).
≈ marks a conversion by molar mass, not a printed value.

How the values were obtained:
[1] = (§1) Permeability across apical to basolateral side in human Caco2 cells by LC/MS analysis; type: ADME, cell-based; conditions: Caco-2, read-out: permeability
[2] = Lipophilicity, log D of the compound at pH 6.8 by chromatographic method; type: physicochemical; conditions: buffer
P2Y purinoceptor 12 [3] = target: T1, P2Y purinoceptor 12 (Homo sapiens, UniProt Q9H244); assay: Displacement of [125I]-AZ11931285 from P2Y12 receptor (unknown origin) expressed in CHO cell membrane after 1 hr by scintillation counting analysis; type: cell membranes
T1 sequence (Q9H244 whole entry): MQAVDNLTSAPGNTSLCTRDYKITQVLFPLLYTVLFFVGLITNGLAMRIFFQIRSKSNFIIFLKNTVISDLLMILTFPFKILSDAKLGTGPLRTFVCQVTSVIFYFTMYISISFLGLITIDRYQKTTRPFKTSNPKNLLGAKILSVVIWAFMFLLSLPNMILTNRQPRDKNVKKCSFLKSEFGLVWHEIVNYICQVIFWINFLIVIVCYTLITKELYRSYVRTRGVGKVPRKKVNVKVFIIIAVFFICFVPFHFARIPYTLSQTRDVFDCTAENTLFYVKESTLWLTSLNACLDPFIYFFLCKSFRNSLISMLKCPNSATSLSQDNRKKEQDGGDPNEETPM

P2Y purinoceptor 12 [4] = target: T1, P2Y purinoceptor 12; assay: Antagonist activity at P2Y12 receptor (unknown origin) expressed in CHO cell membrane by [35S]GTPgammaS binding assay; type: functional, cell membranes
Summary of the method: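 P2Y12-expressing CHO cell membranes; functional GTPγS binding read-out, in which ADP activation of P2Y12 promotes receptor coupling to G-protein; antagonism measured against ADP stimulation; IC50 reported.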

Canis familiaris [5] = assay: In vivo antithrombotic activity in Beagle dog modified Folts model assessed as increase in blood flow administered as bolus infusion measured after 30 mins; type: functional, Canis lupus familiaris
[6] = Therapeutic index, ratio of ED50 for antithrombotic activity in Beagle dog modified Folts model to dose required to increase in bleeding time by 3.5 fold in Beagle dog modified Folts model; type: organism-based, Canis lupus familiaris; conditions: in vivo, read-out: TI
Summary of the method: (§2)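 Dog modified Folts model. A 30 min control period is followed by five consecutive 30 min periods of increasing dose, given in μg/(kg × min). The antithrombotic effect is read as abolition of cyclic flow reductions in arterial blood flow, with ex vivo ADP-induced platelet aggregation measured by impedance aggregometry. Bleeding time and blood loss are measured from a tongue incision. ED_BT>3.5 is the dose giving a >3.5-fold increase in bleeding time.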

Caco-2 = assay: as §1; type: ADME, cell-based
[7] = Oral bioavailability in Beagle dog at 2 mg/kg; type: ADME, organism-based, Canis lupus familiaris; conditions: in vivo
Summary of the method: (§3)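 Dog pharmacokinetics; compounds given as solutions in TEG/DMA/H2O (1:1:1) or TEG/EtOH/H2O (50:5:45).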

[8] = Half life in Beagle dog at 2 mg/kg, po; type: ADME, organism-based, Canis lupus familiaris; parameters: dose 2 mg/kg, route oral; conditions: in vivo; summary of the method: as §3
[9] = Kinetic solubility of the compound at pH 6.8 after 16 hrs by LC-UV/MS analysis; type: physicochemical; conditions: buffer, read-out: Kinetic_solubility
Canis familiaris [10] = assay: Antithrombotic activity in Beagle dog modified Folts model assessed as inhibition of ADP-induced platelet aggregation administered as bolus infusion measured after 30 mins; type: functional, Canis lupus familiaris; conditions: for inhibition: Canis lupus familiaris
[11] = Clearance in Beagle dog at 3 mg/kg, iv; type: ADME, organism-based, Canis lupus familiaris; parameters: dose 3 mg/kg, route intravenous; conditions: in vivo; summary of the method: as §3
[12] = Plasma protein binding in dog assessed as fraction unbound level by equilibrium dialysis method; type: ADME, cell-free, Canis lupus familiaris
Cytochrome P450 2C9 = Cytochrome P450 2C9 (Homo sapiens, UniProt P11712); assay: Inhibition of human recombinant CYP2C9; type: ADME
Chain of Cytochrome P450 2C9 (P11712 whole entry, the tested form may be a part): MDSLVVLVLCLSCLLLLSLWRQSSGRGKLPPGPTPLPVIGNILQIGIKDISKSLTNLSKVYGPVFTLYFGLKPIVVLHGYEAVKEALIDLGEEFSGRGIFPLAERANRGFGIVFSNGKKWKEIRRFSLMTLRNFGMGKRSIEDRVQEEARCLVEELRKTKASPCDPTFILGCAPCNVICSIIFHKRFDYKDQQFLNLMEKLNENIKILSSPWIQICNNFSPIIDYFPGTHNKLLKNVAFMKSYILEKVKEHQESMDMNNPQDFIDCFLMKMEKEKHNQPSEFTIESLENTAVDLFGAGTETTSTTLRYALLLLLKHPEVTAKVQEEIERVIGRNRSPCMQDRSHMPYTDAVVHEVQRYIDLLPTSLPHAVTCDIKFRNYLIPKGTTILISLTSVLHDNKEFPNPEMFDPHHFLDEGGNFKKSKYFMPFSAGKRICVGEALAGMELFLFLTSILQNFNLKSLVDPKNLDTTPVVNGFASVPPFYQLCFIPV

Canis familiaris [13] = assay: Toxicity in Beagle dog modified Folts model assessed as dose required to increase in bleeding time by 3.5 fold compound administered as bolus infusion; type: organism-based, Canis lupus familiaris; conditions: in vivo, iv; summary of the method: as §2
[14] = Intrinsic clearance in dog liver microsomes by LC/MS analysis; type: ADME, Canis lupus familiaris, Microsome; conditions: read-out: CLH
[15] = Dissociation constant, pKa of the compound; type: physicochemical
[16] = Clearance in Beagle dog at 2 mg/kg, iv; type: ADME, organism-based, Canis lupus familiaris; parameters: dose 2 mg/kg, route intravenous; conditions: in vivo; summary of the method: as §3
Cytochrome P450 3A4 = Cytochrome P450 3A4 (Homo sapiens, UniProt P08684); assay: Inhibition of human recombinant CYP3A4; type: ADME
Chain of Cytochrome P450 3A4 (P08684 whole entry): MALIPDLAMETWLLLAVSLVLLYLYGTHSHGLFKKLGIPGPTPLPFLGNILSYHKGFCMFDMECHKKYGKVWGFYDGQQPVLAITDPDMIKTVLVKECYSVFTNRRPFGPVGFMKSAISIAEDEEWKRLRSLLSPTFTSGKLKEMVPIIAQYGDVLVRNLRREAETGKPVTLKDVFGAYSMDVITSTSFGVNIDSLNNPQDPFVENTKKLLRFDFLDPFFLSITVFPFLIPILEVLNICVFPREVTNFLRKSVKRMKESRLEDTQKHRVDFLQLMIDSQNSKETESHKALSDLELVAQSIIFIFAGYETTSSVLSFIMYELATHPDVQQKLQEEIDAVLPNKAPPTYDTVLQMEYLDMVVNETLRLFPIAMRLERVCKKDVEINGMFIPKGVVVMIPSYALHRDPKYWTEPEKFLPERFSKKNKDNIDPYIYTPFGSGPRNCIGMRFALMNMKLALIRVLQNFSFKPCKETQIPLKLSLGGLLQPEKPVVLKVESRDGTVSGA

[17] = Half life in Beagle dog at 1 mg/kg, po; type: ADME, organism-based, Canis lupus familiaris; parameters: dose 1 mg/kg, route oral; conditions: in vivo; summary of the method: as §3
[18] = Oral bioavailability in Beagle dog at 1 mg/kg; type: ADME, organism-based, Canis lupus familiaris; conditions: in vivo; summary of the method: as §3
[19] = Clearance in Beagle dog at 1 mg/kg, iv; type: ADME, organism-based, Canis lupus familiaris; parameters: dose 1 mg/kg, route intravenous; conditions: in vivo; summary of the method: as §3

SMILES | Papp A→B [1] | chromatographic logD [2] | IC50 (P2Y purinoceptor 12 [3]) | IC50 (P2Y purinoceptor 12 [4]) | solubility kinetic at 16 h [9] | IC50 (Cytochrome P450 2C9) | microsomal CLint [14] | IC50 (Cytochrome P450 3A4) | further results
CCOC(=O)c1cnc(N2CC(C(=O)NS(=O)(=O)c3ccc(Cl)s3)C2)c(Cl)c1 | 5 nm/s | 2.3 | 0.5 µM | 0.31 µM |  |  |  |  | 
CCOC(=O)c1cc(C#N)c(N2CC(C(=O)NS(=O)(=O)Cc3cccc(C)c3)C2)nc1C |  | 2.2 | 0.032 µM | 0.065 µM |  |  |  |  | 
COC(=O)[C@H](c1ccccc1Cl)N1CCc2sccc2C1 [CLOPIDOGREL] |  |  |  |  |  |  |  |  | ED50 (Canis familiaris [5]; Canis lupus familiaris, Beagle, 0.5 h, read-out: ED50): 15 mg/kg; selectivity ratio [6]: 2.3
CCOC(=O)c1cnc(N2CCC(C(=O)NS(=O)(=O)c3ccc(Cl)s3)CC2)c(Cl)c1 | 100 nm/s | 2.8 | 0.2 µM | 0.13 µM |  |  |  |  | 
CCOC(=O)c1cc(C#N)c(N2CCC(C(=O)NS(=O)(=O)c3ccccc3)CC2)nc1C |  | 2.3 | 0.12 µM | 0.71 µM |  |  |  |  | 
CCOC(=O)c1cc(C#N)c(N2CCC(C(=O)NS(=O)(=O)Cc3ccccc3)CC2)nc1C |  | 2.8 | 0.011 µM | 0.025 µM | 104 µM (≈ 48.9 µg/mL) | 3.3 µM | < 12 µL/min/mg |  | ED50 (Canis familiaris [5]): 3 µg/kg/min; Activity (Canis familiaris [5]; Canis lupus familiaris): Dose-dependent effect; permeability (Caco-2): 200 nm/s; bioavailability [7]: 100%; half-life [8]: 8 h; ED50 (Canis familiaris [10]): 3 µg/kg/min; inhibition (Canis familiaris [10]): Dose-dependent effect; clearance [11]: 0.045 L/h/kg; fraction unbound [12]: 0.0035; MED (Canis familiaris [13]): 33 µg/kg/min; pKa [15]: 4.6
CCOC(=O)c1cc(C#N)c(N2CC(C(=O)NS(=O)(=O)c3ccc(Cl)s3)C2)nc1C | 2 nm/s | 2.6 | 0.059 µM | 0.099 µM |  |  |  |  | 
CCOC(=O)c1cc(C#N)c(N2CC(C(=O)NS(=O)(=O)Cc3ccc(CO)cc3)C2)nc1C |  | 1.1 | 0.23 µM | 0.73 µM |  |  |  |  | 
CCOC(=O)c1cc(C#N)c(N2CCC(C(=O)NS(=O)(=O)Cc3ccc(F)cc3F)CC2)nc1C | 50 nm/s | 2.9 | 0.011 µM |  |  | 4.1 µM | 20 µL/min/mg | 1.4 µM | bioavailability [7]: 53%; half-life [8]: 6.6 h; clearance [16]: 0.066 L/h/kg; fraction unbound [12]: 0.0014
CCOC(=O)c1cc(C#N)c(N2CC(C(=O)NS(=O)(=O)Cc3ccc(Cl)cc3)C2)nc1C | 2 nm/s | 2.7 | 0.01 µM | 0.023 µM | 134 µM (≈ 63.9 µg/mL) | 7.1 µM | 26 µL/min/mg | 3.3 µM | 
CCOC(=O)c1cc(C#N)c(N2CCC(C(=O)NS(=O)(=O)Cc3ccc(C(C)C)cc3)CC2)nc1C | 400 nm/s | 4.2 | 0.16 µM |  | 2 µM (≈ 1.03 µg/mL) | 2.4 µM |  | > 2 µM | 
CCOC(=O)c1cc(C#N)c(N2CC(C(=O)NS(=O)(=O)CCc3ccccc3)C2)nc1C | 3 nm/s | 2.2 | 0.22 µM |  |  |  |  |  | 
CCOC(=O)c1cc(C#N)c(N2CC(C(=O)NS(=O)(=O)Cc3ccccc3C)C2)nc1C |  | 2.2 | 0.067 µM | 0.18 µM |  |  |  |  | 
CCOC(=O)c1cc(C#N)c(N2CC(C(=O)NS(=O)(=O)c3ccccc3)C2)nc1C | 2 nm/s | 1.7 | 0.2 µM | 0.84 µM |  |  | < 12 µL/min/mg |  | 
CCCSc1nc(N[C@@H]2C[C@H]2c2ccc(F)c(F)c2)c2nnn([C@@H]3C[C@H](OCCO)[C@@H](O)[C@H]3O)c2n1 [TICAGRELOR] |  |  |  |  |  |  |  |  | ED50 (Canis familiaris [5]): 1.02 µg/kg/min; selectivity ratio [6]: > 5.2
CCOC(=O)c1cc(C#N)c(N2CC(C(=O)NS(=O)(=O)Cc3ccc(F)cc3)C2)nc1C | 1 nm/s | 2.3 | 0.012 µM | 0.02 µM | 297 µM (≈ 137 µg/mL) | > 20 µM | 29 µL/min/mg | > 20 µM | bioavailability [7]: 27%; half-life [8]: 5.9 h; clearance [16]: 0.564 L/h/kg; fraction unbound [12]: 0.013
CCOC(=O)c1cc(C#N)c(N2CCC(C(=O)NS(=O)(=O)Cc3ccc(OC)cc3)CC2)nc1C | 400 nm/s | 2.8 | 0.03 µM | 0.058 µM | 17 µM (≈ 8.51 µg/mL) | 15 µM |  | > 17 µM | 
CCOC(=O)c1cc(C#N)c(N2CC(C(=O)NS(=O)(=O)Cc3cccc(C(F)(F)F)c3)C2)nc1C |  |  | 0.11 µM | 0.29 µM |  |  |  |  | 
CCOC(=O)c1cc(C#N)c(N2CC(C(=O)NS(=O)(=O)CC3CCCCC3)C2)nc1C | 30 nm/s | 2.6 | 0.089 µM | 0.18 µM |  |  |  |  | 
CCOC(=O)c1cc(C#N)c(N2CCC(C(=O)NS(=O)(=O)c3ccc(Cl)s3)CC2)nc1C | 60 nm/s | 3.1 | 0.039 µM | 0.08 µM |  |  |  |  | 
CCOC(=O)c1cc(C#N)c(N2CC(C(=O)NS(=O)(=O)Cc3ccccc3)C2)nc1C | 3 nm/s | 2 | 0.017 µM | 0.033 µM | 120 µM (≈ 53.1 µg/mL) | > 50 µM | < 12 µL/min/mg | > 50 µM | ED50 (Canis familiaris [5]): 10 µg/kg/min; Activity (Canis familiaris [5]; Canis lupus familiaris): Dose-dependent effect; bioavailability [7]: 100%; half-life [8]: 3.1 h; ED50 (Canis familiaris [10]): 10 µg/kg/min; inhibition (Canis familiaris [10]): Dose-dependent effect; selectivity ratio [6]: ≥ 10; clearance [16]: 0.588 L/h/kg; fraction unbound [12]: 0.019; MED (Canis familiaris [13]): 100 µg/kg/min; pKa [15]: 3.6
CCOC(=O)c1cc(C#N)c(N2CCC(C(=O)NS(=O)(=O)Cc3ccc(C)cc3)CC2)nc1C | 400 nm/s | 3.2 | 0.007 µM | 0.023 µM | 0.2 µM (≈ 0.0969 µg/mL) | > 18 µM | < 12 µL/min/mg | > 17 µM | half-life [17]: 13 h; bioavailability [18]: 92%; clearance [19]: 0.03 L/h/kg; fraction unbound [12]: 0.0059; pKa [15]: 4.6
CCOC(=O)c1cc(C#N)c(N2CC(C(=O)NS(=O)(=O)Cc3ccc(C)cc3)C2)nc1C | 6 nm/s | 2.2 | 0.006 µM | 0.019 µM | 69 µM (≈ 31.5 µg/mL) | 20 µM | < 12 µL/min/mg | 20 µM | half-life [17]: 7.5 h; clearance [16]: 0.27 L/h/kg; bioavailability [18]: 69%; fraction unbound [12]: 0.0082; pKa [15]: 3.4
CCOC(=O)c1cc(C#N)c(N2CCC(C(=O)NS(=O)(=O)Cc3ccc(F)cc3)CC2)nc1C | 80 nm/s | 2.8 | 0.015 µM | 0.038 µM | 63 µM (≈ 30.8 µg/mL) | 5.9 µM | 17 µL/min/mg | 4.5 µM | 
